Converted amounts (≈) assume the structure as drawn. The source made the active and inactive calls. No cut-off for these calls is given here.
Assays:
[1] = system: Human alphaherpesvirus 1; assay: Antiviral activity against Herpes simplex virus 1 KOS infected in primary rabbit kidney cells assessed as inhibition of virus-induced cytopathogenicity; type: functional; settings: Human alphaherpesvirus 1, KOS
[2] = system: Human alphaherpesvirus 1; assay: Antiviral activity against Herpes simplex virus 1 KOS infected in human skin fibroblasts primed with interferon and superinduced with cyclohexamide and actinomycin D assessed as inhibition of virus-induced cytopathogenicity; type: functional; settings: Human alphaherpesvirus 1, KOS
[3] = Cytotoxicity against mouse L cells assessed as suppression of replication; type: cell-based; settings: l929
[4] = system: Vesicular stomatitis virus; assay: Antiviral activity against Vesicular stomatitis virus infected in primary rabbit kidney cells assessed as inhibition of virus-induced cytopathogenicity; type: functional, organism-based
[5] = system: Vesicular stomatitis virus; assay: Antiviral activity against Vesicular stomatitis virus infected in human skin fibroblasts primed with interferon and superinduced with cyclohexamide and actinomycin D assessed as inhibition of virus-induced cytopathogenicity; type: functional, organism-based
[6] = Cytotoxicity against mouse L cells assessed as suppression of replication at 10^-3 M; type: cell-based; settings: l929, 1000 µM
[7] = Ratio of I50 for DNA synthesis in primary rabbit kidney cells by [3H]-dT incorporation assay to MIC50 for Herpes simplex virus 1 KOS
Method in brief: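 DNA synthesis in uninfected PRK cells measured by [3H]-dT incorporation. The concentration giving 50% reduction is set against the concentration giving 50% reduction in herpes virus cytopathogenicity.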

SMILES | MIC [1] | MIC [2] | Activity [3] | inhibition [4] | inhibition [5] | Activity [6] | Ratio [7]
O=c1[nH]c(=O)n([C@H]2C[C@H](O)[C@@H](CO)O2)cc1I [IDOXURIDINE] | 1.4 µM (≈ 0.496 µg/mL) | 0.35 µM (≈ 0.124 µg/mL) | Toxic |  |  |  | 
Nc1ncnc2c1ncn2[C@@H]1O[C@H](CO)[C@@H](O)[C@@H]1O [VIDARABINE] | 14 µM (≈ 3.74 µg/mL) | 3.5 µM (≈ 0.935 µg/mL) |  |  |  |  | 
O=c1[nH]c(=O)n([C@@H]2O[C@H](CO)[C@@H](O)[C@H]2O)cc1OCc1ccccc1 | > 600 µM | > 600 µM |  | inactive | inactive |  | 
O=c1[nH]c(=O)n([C@@H]2O[C@H](CO)[C@@H](O)[C@H]2O)cc1OCc1ccc([N+](=O)[O-])cc1 | > 600 µM | > 600 µM |  | inactive | inactive |  | 
C=CCOc1cn([C@H]2C[C@H](O)[C@@H](CO)O2)c(=O)[nH]c1=O | 14 µM (≈ 3.98 µg/mL) | 140 µM (≈ 39.8 µg/mL) |  | inactive | inactive |  | 
O=C(O)COc1cn([C@H]2C[C@H](O)[C@@H](CO)O2)c(=O)[nH]c1=O | > 600 µM |  |  | inactive | inactive |  | 
C#CCOc1cn([C@H]2C[C@H](O)[C@@H](CO)O2)c(=O)[nH]c1=O | 2.6 µM (≈ 0.734 µg/mL) | 3.5 µM (≈ 0.988 µg/mL) |  | inactive | inactive | Non-toxic | 150
NC(=O)COc1cn([C@H]2C[C@H](O)[C@@H](CO)O2)c(=O)[nH]c1=O | 140 µM (≈ 42.2 µg/mL) | 260 µM (≈ 78.3 µg/mL) |  | inactive | inactive |  | 
O=c1[nH]c(=O)n([C@H]2C[C@H](O)[C@@H](CO)O2)cc1OCc1ccccc1 | > 120 µM | > 450 µM |  | inactive | inactive |  | 
Cc1ccc(COc2cn([C@@H]3O[C@H](CO)[C@@H](O)[C@H]3O)c(=O)[nH]c2=O)cc1 | > 600 µM | > 600 µM |  | inactive | inactive |  | 
O=c1[nH]c(=O)n([C@H]2C[C@H](O)[C@@H](CO)O2)cc1OCc1ccc([N+](=O)[O-])cc1 | > 260 µM | > 520 µM |  | inactive | inactive |  | 
O=c1[nH]c(=O)n([C@H]2C[C@H](O)[C@@H](CO)O2)cc1O | 16 µM (≈ 3.91 µg/mL) | 3.5 µM (≈ 0.855 µg/mL) |  |  |  |  | 
NC(=O)COc1cn([C@@H]2O[C@H](CO)[C@@H](O)[C@H]2O)c(=O)[nH]c1=O | > 600 µM | > 600 µM |  | inactive | inactive |  | 
C=CCOc1cn([C@@H]2O[C@H](CO)[C@@H](O)[C@H]2O)c(=O)[nH]c1=O | > 600 µM | > 600 µM |  | inactive | inactive |  | 

— ChEMBL document CHEMBL3244322, “5-O-Alkylated derivatives of 5-hydroxy-2'-deoxyuridine as potential antiviral agents. Anti-herpes activity of 5-propynyloxy-2'-deoxyuridine” (J Med Chem, 1978)
